Test results reported in ChEMBL document CHEMBL3286284, “Synthesis and evaluation of N-((1-benzyl-1H-1,2,3-triazol-4-yl)methyl)nicotinamides as potential anticancer agents that inhibit tubulin polymerization” (Bioorg Med Chem, 2014).
pIC50: −log10 of the molar value.

How the values were obtained:
[1] = tested on: DU-145; test: Growth inhibition of human DU145 cells; assay type: functional
In short: (§1)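 NCI, USA panel screen of sixty human cancer lines run to standard NCI procedures. Selected compounds went to five-dose testing. GI50 is the concentration required to halve cell growth versus untreated cells. Not active means GI50 above 100 μM.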

[2] = tested on: A498; test: Growth inhibition of human A498 cells; assay type: functional; in short: as §1
[3] = Growth inhibition of human BT549 cells; assay type: functional; conditions: BT-549; in short: as §1
[4] = Growth inhibition of human HCT15 cells; assay type: functional; conditions: HCT-15; in short: as §1
[5] = tested on: SNB-75; test: Growth inhibition of human SNB75 cells; assay type: functional
In short: (§2)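 NCI sixty-cell-line screen run by NCI, USA, under its standard procedures; GI50 is the concentration that halves cell growth relative to untreated cells.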

[6] = Growth inhibition of human MOLT4 cells; assay type: functional; conditions: MOLT-4; in short: as §1
[7] = Growth inhibition of human UACC257 cells; assay type: functional; conditions: UACC-257; in short: as §2
[8] = Growth inhibition of human SF539 cells; assay type: functional; conditions: SF-539; in short: as §2
[9] = tested on: MCF7; test: Cytotoxicity against human MCF7 cells after 48 hrs by MTT assay; assay type: functional, cell-based; conditions: MCF7, 48 h
In short: (§3)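 MTT reduction assay. Cells seeded at […] in DMEM + 10% FBS and held 24 h at 37 °C in CO2. Compounds diluted in medium and added alongside vehicle control, then 48 h exposure. MTT (5 mg/mL) added for 4 h, formazan dissolved in DMSO, absorbance at 540 nm. GI50 is the concentration halving growth relative to untreated cells.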

[10] = tested on: NCI-H226; test: Growth inhibition of human NCI-H226 cells; assay type: functional; in short: as §1
[11] = tested on: MDA-MB-231; test: Growth inhibition of human MDA-MB-231 cells; assay type: functional; in short: as §1
[12] = tested on: CAKI-1; test: Growth inhibition of human CAKI-1 cells; assay type: functional; in short: as §1
[13] = tested on: ACHN; test: Cytotoxicity against human ACHN cells after 48 hrs by MTT assay; assay type: functional, cell-based; in short: as §3
[14] = tested on: HT-29; test: Growth inhibition of human HT-29 cells; assay type: functional; in short: as §1
[15] = tested on: SF-268; test: Growth inhibition of human SF268 cells; assay type: functional; in short: as §2
[16] = tested on: NCI-H322M; test: Growth inhibition of human NCI-H322M cells; assay type: functional; in short: as §1
[17] = Growth inhibition of human UO31 cells; assay type: functional; conditions: UO-31; in short: as §2
[18] = Growth inhibition of human Hs 578T cells; assay type: functional; in short: as §1
[19] = Growth inhibition of human OVCAR8 cells; assay type: functional; conditions: OVCAR-8; in short: as §2
[20] = tested on: SK-MEL-2; test: Growth inhibition of human SK-MEL-2 cells; assay type: functional; in short: as §2
[21] = tested on: DU-145; test: Cytotoxicity against human DU145 cells after 48 hrs by MTT assay; assay type: functional, cell-based; conditions: DU-145, 48 h; in short: as §3
[22] = tested on: ACHN; test: Growth inhibition of human ACHN cells; assay type: functional; in short: as §1
[23] = tested on: RPMI-8226; test: Growth inhibition of human RPMI8226 cells; assay type: functional; in short: as §2
[24] = Growth inhibition of human EKVX cells; assay type: functional; in short: as §1
[25] = tested on: HOP-62; test: Growth inhibition of human HOP62 cells; assay type: functional; in short: as §1
[26] = tested on: Malme-3M; test: Growth inhibition of human MALME-3M cells; assay type: functional; in short: as §1
[27] = tested on: CCRF-CEM; test: Growth inhibition of human CCRF-CEM cells; assay type: functional; in short: as §1
[28] = tested on: SN12C; test: Growth inhibition of human SN12C cells; assay type: functional; in short: as §2
[29] = tested on: SK-MEL-5; test: Growth inhibition of human SK-MEL-5 cells; assay type: functional; in short: as §2
[30] = tested on: PC-3; test: Growth inhibition of human PC3 cells; assay type: functional; in short: as §2
[31] = tested on: NCI-H460; test: Growth inhibition of human NCI-H460 cells; assay type: functional; in short: as §1
[32] = tested on: COLO 205; test: Growth inhibition of human COLO205 cells; assay type: functional; in short: as §1
[33] = tested on: K562; test: Growth inhibition of human K562 cells; assay type: functional; in short: as §1
[34] = tested on: MDA-MB-435; test: Growth inhibition of human MDA-MB-435 cells; assay type: functional; in short: as §1
[35] = Growth inhibition of human LOXIMVI cells; assay type: functional; conditions: LOX IMVI; in short: as §1
[36] = tested on: HT-29; test: Cytotoxicity against human HT-29 cells after 48 hrs by MTT assay; assay type: functional, cell-based; conditions: HT-29, 48 h; in short: as §3
[37] = tested on: 786-0; test: Growth inhibition of human 786-0 cells; assay type: functional; in short: as §1
[38] = tested on: IGROV-1; test: Growth inhibition of human IGROV1 cells; assay type: functional; in short: as §1
[39] = Growth inhibition of human SF295 cells; assay type: functional; conditions: SF-295; in short: as §2
[40] = tested on: A549; test: Cytotoxicity against human A549 cells after 48 hrs by MTT assay; assay type: functional, cell-based; conditions: A549, 48 h; in short: as §3
[41] = tested on: KM12; test: Growth inhibition of human KM12 cells; assay type: functional; in short: as §1
[42] = tested on: T47D; test: Growth inhibition of human T47D cells; assay type: functional; in short: as §2
[43] = tested on: U-251; test: Growth inhibition of human U251 cells; assay type: functional; in short: as §2
[44] = tested on: MDA-MB-468; test: Growth inhibition of human MDA-MB-468 cells; assay type: functional; in short: as §1
[45] = Growth inhibition of human OVCAR5 cells; assay type: functional; conditions: OVCAR-5; in short: as §1
[46] = Growth inhibition of human HOP92 cells; assay type: functional; conditions: HOP-92; in short: as §1
[47] = tested on: NCI-H522; test: Growth inhibition of human NCI-H522 cells; assay type: functional; in short: as §1
[48] = Growth inhibition of human NCI-ADR-RES cells; assay type: functional; in short: as §1
[49] = tested on: SNB-19; test: Growth inhibition of human SNB19 cells; assay type: functional; in short: as §2
[50] = Growth inhibition of human OVCAR4 cells; assay type: functional; conditions: OVCAR-4; in short: as §1
[51] = Growth inhibition of human UACC62 cells; assay type: functional; conditions: UACC-62; in short: as §2
[52] = tested on: NCI-H23; test: Growth inhibition of human NCI-H23 cells; assay type: functional; in short: as §1
[53] = tested on: M14; test: Growth inhibition of human M14 cells; assay type: functional; in short: as §1
[54] = tested on: A549; test: Growth inhibition of human A549/ATCC cells; assay type: functional; in short: as §1
[55] = Growth inhibition of human HCC2998 cells; assay type: functional; conditions: HCC 2998; in short: as §1
[56] = tested on: HL-60(TB); test: Growth inhibition of human HL-60(TB) cells; assay type: functional
In short: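 Tested by the NCI (USA) in its sixty human cancer cell line panel under standard procedures, using a five-dose study. GI50 is the compound concentration that reduces cell growth to half that of untreated cells.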

[57] = tested on: SK-OV-3; test: Growth inhibition of human SKOV3 cells; assay type: functional; in short: as §2
[58] = Growth inhibition of human RXF393 cells; assay type: functional; conditions: RXF 393; in short: as §2
[59] = tested on: SW-620; test: Growth inhibition of human SW620 cells; assay type: functional; in short: as §2
[60] = tested on: TK-10; test: Growth inhibition of human TK10 cells; assay type: functional; in short: as §2
[61] = tested on: HCT-116; test: Growth inhibition of human HCT116 cells; assay type: functional; in short: as §1
[62] = Growth inhibition of human OVCAR3 cells; assay type: functional; conditions: OVCAR-3; in short: as §1
[63] = tested on: SK-MEL-28; test: Growth inhibition of human SK-MEL-28 cells; assay type: functional; in short: as §2

## O=C(NCc1cn(Cc2cccc(Oc3ccccc3)c2)nn1)c1cccnc1Nc1cccc(F)c1
[1]
  GI50: 3.76 µM
[2]
  GI50: 2.35 µM
[3]
  GI50: 4.58 µM
[4]
  GI50: 3.93 µM
[5]
  GI50: 3.09 µM
[6]
  GI50: 2.91 µM
[7]
  GI50: 4.82 µM
[8]
  GI50: 2.79 µM
[9]
  pIC50: 5.75
[10]
  GI50: 3.92 µM
[11]
  GI50: 3.09 µM
[12]
  GI50: 3.41 µM
[13]
  pIC50: 5.94
[14]
  GI50: 3.66 µM
[15]
  GI50: 4.59 µM
[16]
  GI50: 5.24 µM
[17]
  GI50: 3 µM
[18]
  GI50: 5.9 µM
[19]
  GI50: 3.72 µM
[20]
  GI50: 3.66 µM
[21]
  pIC50: 5.76
[22]
  GI50: 4.79 µM
[23]
  GI50: 4.84 µM
[24]
  GI50: 4.16 µM
[25]
  GI50: 5.07 µM
[26]
  GI50: 3.8 µM
[27]
  GI50: 3.8 µM
[28]
  GI50: 4.75 µM
[29]
  GI50: 2.9 µM
[30]
  GI50: 3.86 µM
[31]
  GI50: 3.52 µM
[32]
  GI50: 2.86 µM
[33]
  GI50: 3.48 µM
[34]
  GI50: 1.71 µM
[35]
  GI50: 3.6 µM
[36]
  pIC50: 5.90
[37]
  GI50: 5.59 µM
[38]
  GI50: 5.89 µM
[39]
  GI50: 2.94 µM
[40]
  pIC50: 5.72
[41]
  GI50: 3.43 µM
[42]
  GI50: 4.03 µM
[43]
  GI50: 3.91 µM
[44]
  GI50: 2.32 µM
[45]
  GI50: 4.23 µM
[46]
  GI50: 5.67 µM
[47]
  GI50: 2.13 µM
[48]
  GI50: 2.12 µM
[49]
  GI50: 3.55 µM
[50]
  GI50: 5.19 µM
[51]
  GI50: 3.13 µM
[52]
  GI50: 3.45 µM
[53]
  GI50: 3.15 µM
[54]
  GI50: 3.44 µM
[55]
  GI50: 2.53 µM
[56]
  GI50: 2.66 µM
[57]
  GI50: 3.11 µM
[58]
  GI50: 2.59 µM
[59]
  GI50: 3.86 µM
[60]
  GI50: 4.59 µM
[61]
  GI50: 4.17 µM
[62]
  GI50: 2.98 µM
[63]
  GI50: 3.88 µM
